Measurements published in article PMC8301577 (Clinical and Translational Science, 2021).
Values joined by “and” are separate entries in the source; they are usually repeats but may differ in a detail not shown here. Equal values may be shown once. “Also recorded” adds a separate entry of the source.

Experiments:
[1] = cited from earlier work
ACE = conditions: cited from earlier work
[2] = Stability of QC samples in human plasma; format: physicochemical; conditions: autosampler 4°C for 48 h or 3 successive freeze (−20°C) and thaw cycles
Outline: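 Plasma QC samples held both analytes at 30, 300 and 1000 pg/ml, five replicates each. They were extracted by solid phase with deuterated internal standards and quantified by LC-MS/MS. Processed samples were tested after 48 h in the autosampler at 4°C, and QC samples after three freeze (−20°C)/thaw cycles, following FDA bioanalytical validation guidance.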

Single-dose = format: in vivo, human; conditions: for CL: single oral dose 1 mg trandolapril, mean
CES1 G143E = conditions: cells transfected with the variant; cited from earlier work
healthy volunteers = experiment: Single-dose; format: in vivo, human
Outline: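 Healthy non-smoking volunteers (8 CES1 G143E heterozygotes, 11 noncarriers) fasted overnight, then took a single 1 mg oral test compound dose with 240 ml water and fasted until 4 h post-dose. The maximal post-dose reduction was taken; mean ± SD.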

[3] = G/E, individual subjects (n=8), single oral dose 1 mg
[4] = G/G, individual subjects (n=11), single oral dose 1 mg
[5] = Mean ± SD (G/E), n=8, single oral dose 1 mg
[6] = Mean ± SD (G/G), n=11, single oral dose 1 mg

**Q.** With COC(=O)C(c1ccccc1)C1CCCCN1 (centres unmarked) [methylphenidate] as the compound, how does the “mean AUC0‐∞ higher in G143E carriers than in controls” value ([1]; Danish volunteers, 6 carriers and 16 noncarriers, p < 0.0001) read?
**A.** The value was 152.4%.

**Q.** With C[C@H](N[C@@H](CCc1ccccc1)C(=O)O)C(=O)N1[C@H](C(=O)O)C[C@H]2CCCC[C@@H]21 [Trandolaprilat, trandolaprilat] as the compound, how does the “potency at inhibiting ACE relative to parent compound trandolapril” value (ACE) read?
**A.** Its value is “approximately eight times more potent”.

**Q.** What about the “stability of processed and QC samples” value [2] of the same compound?
**A.** Its value is “stable”.

**Q.** What about the “decrease of Cmax in G143E carriers relative to noncarriers” value (Single-dose; 1 mg oral trandolapril, p = 0.17, not statistically significant) of the same compound?
**A.** Its value is 20%.

**Q.** What about the “decrease of AUC0–72 h in G143E carriers relative to noncarriers” value (Single-dose; 1 mg oral trandolapril, p = 0.33, not statistically significant) of the same compound?
**A.** The value was 15%.

**Q.** What about the CL (Single-dose; CES1 143G/E (n=8)) of the same compound?
**A.** The CL was 9.96 L/h.

**Q.** What about the CL (Single-dose; CES1 143G/G (n=11)) of the same compound?
**A.** The CL was 12.20 L/h.

**Q.** What about the Tmax (Single-dose; human, plasma, po, 1 mg) of the same compound?
**A.** Its Tmax is 6.7 h.

**Q.** For CCOC(=O)[C@H](CCc1ccccc1)N[C@@H](C)C(=O)N1Cc2ccccc2C[C@H]1C(=O)O [quinapril], which “impact of G143E on PKs” value ([1]; Finnish subjects, carriers = 10, noncarriers = 12) is on record?
**A.** Its value is “no significant impact”.

**Q.** With CCOC(=O)[C@H](CCc1ccccc1)N[C@@H](C)C(=O)N1CCC[C@H]1C(=O)O [enalapril] as the compound, how does the “difference of PK parameters between G143E carriers and controls” value ([1]; Danish volunteers, 6 carriers and 16 noncarriers) read?
**A.** The value was “no significant difference”.

**Q.** What does the source list for CCOC(=O)[C@H](CCc1ccccc1)N[C@@H](C)C(=O)N1[C@H](C(=O)O)C[C@H]2CCCC[C@@H]21 [Trandolapril]?
**A.** catalytic activity of CES1 G143E on trandolapril activation (CES1 G143E): abolished; also recorded: completely impaired; stability of processed and QC samples [2]: stable; CL (Single-dose; CES1 143G/E (n=8)): 1027.58 L/h; CL (Single-dose; CES1 143G/G (n=11)): 893.90 L/h; DBP Max reduction (healthy volunteers; [3]): 10 and 11 and 3 and 15 and 21 and 6 and 13; Heart rate Max reduction (healthy volunteers; [3]): 20 and 11 and 17 and 7 and 3 and 4 and 18; SBP Max reduction (healthy volunteers; [3]): 11 and 12 and 6 and 5 and 4 and 33; DBP Max reduction (healthy volunteers; [4]): 19 and 23 and 8 and 30 and 5 and 14 and 7 and 15 and 13; Heart rate Max reduction (healthy volunteers; [4]): 3 and −1 and 6 and 24 and 4 and −3 and 7 and 10 and 30 and 9; SBP Max reduction (healthy volunteers; [4]): 32 and 23 and 10 and 16 and 12 and 7 and 5 and 11; DBP Max reduction (healthy volunteers; [5]): 12 ± 6; Heart rate Max reduction (healthy volunteers; [5]): 12 ± 7; SBP Max reduction (healthy volunteers; [5]): 11 ± 9; DBP Max reduction (healthy volunteers; [6]): 15 ± 7; Heart rate Max reduction (healthy volunteers; [6]): 9 ± 10; SBP Max reduction (healthy volunteers; [6]): 14 ± 8; average maximum reduction of SBP in carriers less than in noncarriers (healthy volunteers; abstract, not statistically significant): ~ 22%; changes in heart rate after trandolapril administration (healthy volunteers; noncarrier and carrier group): no significant changes; time of maximal reduction of SBP and DBP after dosing (healthy volunteers; noncarrier group, single oral dose 1 mg): 6 to 8 h; maximum reduction of DBP in carrier group as percent of noncarrier group (healthy volunteers; p = 0.26, not statistically significant): 80.0%; maximum reduction of SBP in carrier group as percent of noncarrier group (healthy volunteers; p = 0.54, not statistically significant): 78.6%

**Q.** With C[C@H](N[C@@H](CCc1ccccc1)C(=O)O)C(=O)N1CCC[C@H]1C(=O)O [enalaprilat] as the compound, how does the “decrease of AUC0‐∞ in G143E carriers” value ([1]; Finnish subjects, carriers = 10, noncarriers = 12, p = 0.049) read?
**A.** The value was 20%.
